In ChEMBL document CHEMBL4020830, “Design, Synthesis, and Evaluation of a Novel Series of Indole Sulfonamide Peroxisome Proliferator Activated Receptor (PPAR) α/γ/δ Triple Activators: Discovery of Lanifibranor, a New Antifibrotic Clinical Candidate” (J Med Chem, 2018):
pEC50: −log10 of the molar value. Activity calls are given as the source filed them. The rule behind the calls is not given here.

Columns and labels:
[1] = target: T1, Peroxisome proliferator-activated receptor gamma (Homo sapiens, UniProt P37231); assay: Transactivation of human GAL4-fused PPARgamma LBD expressed in African green monkey COS7 cells co-expressing 5Gal4 pGL3 TK Luc after overnight incubation by luciferase reporter gene assay; type: cell-based
T1 sequence (P37231 whole entry): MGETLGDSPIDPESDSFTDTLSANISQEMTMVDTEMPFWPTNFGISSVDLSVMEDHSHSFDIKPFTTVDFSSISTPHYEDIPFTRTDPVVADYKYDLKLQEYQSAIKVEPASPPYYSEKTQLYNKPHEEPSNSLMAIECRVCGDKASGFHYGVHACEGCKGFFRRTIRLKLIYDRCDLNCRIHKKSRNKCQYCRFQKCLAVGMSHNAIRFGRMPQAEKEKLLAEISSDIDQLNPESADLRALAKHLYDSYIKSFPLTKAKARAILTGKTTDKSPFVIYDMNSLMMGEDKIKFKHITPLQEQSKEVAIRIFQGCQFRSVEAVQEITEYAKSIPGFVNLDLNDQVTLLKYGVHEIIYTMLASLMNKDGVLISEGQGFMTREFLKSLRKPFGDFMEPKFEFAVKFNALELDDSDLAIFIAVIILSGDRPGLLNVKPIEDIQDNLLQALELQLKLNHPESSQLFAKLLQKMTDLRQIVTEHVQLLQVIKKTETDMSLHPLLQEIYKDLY
Procedure, shortened: (§1)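 Cell-based Gal-4 transactivation assay in COS-7 cells transfected with PPARα, PPARδ or PPARγ ligand-binding domain. EC50 and Emax were derived, with Emax as maximum activation in percent of control. EC50s are means of at least two independent experiments performed in triplicate.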

[2] = Apparent permeability from basolateral to apical side in human Caco2 cells at 10 uM after 2 hrs by LC-MS/MS analysis; type: ADME, cell-based, Caco-2
[3] = target: T2, Peroxisome proliferator-activated receptor delta (Homo sapiens, UniProt Q03181); assay: Transactivation of human GAL4-fused PPARdelta LBD expressed in African green monkey COS7 cells co-expressing 5Gal4 pGL3 TK Luc after overnight incubation by luciferase reporter gene assay; type: cell-based; procedure, shortened: as §1
T2 sequence (Q03181 whole entry): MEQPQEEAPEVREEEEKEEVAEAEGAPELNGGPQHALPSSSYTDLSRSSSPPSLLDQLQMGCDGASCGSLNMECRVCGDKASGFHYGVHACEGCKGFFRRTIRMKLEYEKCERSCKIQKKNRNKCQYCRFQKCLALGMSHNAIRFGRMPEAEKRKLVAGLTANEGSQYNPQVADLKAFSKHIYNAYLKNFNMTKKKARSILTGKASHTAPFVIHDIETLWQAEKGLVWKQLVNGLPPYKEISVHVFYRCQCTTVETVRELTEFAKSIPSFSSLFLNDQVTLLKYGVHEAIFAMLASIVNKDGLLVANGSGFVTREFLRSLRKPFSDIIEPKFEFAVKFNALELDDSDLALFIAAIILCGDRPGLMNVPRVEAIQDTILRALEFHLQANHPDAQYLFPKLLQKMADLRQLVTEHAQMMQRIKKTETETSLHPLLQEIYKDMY

[4] = Cmax in C57Bl6 mouse at 10 mg/kg, po administered as single oral dose; type: ADME, organism-based; conditions: in vivo
Procedure, shortened: (§2)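 Single oral dose of 10 mg/kg in methyl cellulose vehicle given to C57Bl6 mice. Plasma was sampled over a 24 h period. […]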

[5] = target: T3, Peroxisome proliferator-activated receptor alpha (Homo sapiens) (UniProt Q07869); assay: Transactivation of PPARalpha in human HuH7 cells assessed increase in [14C]oleate beta-oxidation at 30 uM preincubated for 48 hrs followed by [14C]oleate addition during last 2 hrs of incubation period relative to control; type: cell-based
T3 sequence (whole entry): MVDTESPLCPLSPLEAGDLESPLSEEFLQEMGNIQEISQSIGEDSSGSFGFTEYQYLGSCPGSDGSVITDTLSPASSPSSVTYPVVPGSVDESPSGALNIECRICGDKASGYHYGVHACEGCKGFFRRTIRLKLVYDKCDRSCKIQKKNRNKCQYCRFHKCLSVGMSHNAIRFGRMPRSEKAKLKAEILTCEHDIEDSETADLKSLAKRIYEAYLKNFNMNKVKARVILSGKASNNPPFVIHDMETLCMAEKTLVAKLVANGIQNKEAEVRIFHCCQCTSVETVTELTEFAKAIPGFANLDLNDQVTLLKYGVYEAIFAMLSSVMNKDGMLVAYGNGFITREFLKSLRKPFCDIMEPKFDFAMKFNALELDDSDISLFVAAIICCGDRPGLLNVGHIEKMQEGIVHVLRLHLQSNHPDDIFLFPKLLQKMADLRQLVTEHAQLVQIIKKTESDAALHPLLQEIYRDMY
Procedure, shortened: (§3)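 Fatty acid beta-oxidation was used as the functional read-out. PPARα activity was tested in human hepatoma HuH7 cells and PPARδ activity in mouse myoblast C2C12 cells, at 1, 3, 10 and 30 µM. Values are % beta-oxidation, mean of at least 2 independent experiments run in triplicate, with single-experiment values flagged.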

[6] = target: T4, Peroxisome proliferator-activated receptor gamma (Homo sapiens) (UniProt P37231); assay: Transactivation of human GAL4-fused PPARgamma LBD expressed in African green monkey COS7 cells co-expressing 5Gal4 pGL3 TK Luc after overnight incubation by luciferase reporter gene assay relative to rosiglitazone; type: cell-based; procedure, shortened: as §1
T4 sequence (whole entry): T1 sequence (P37231 whole entry)

[7] = target: T3, Peroxisome proliferator-activated receptor alpha (Homo sapiens); assay: Transactivation of PPARalpha in human HuH7 cells assessed increase in [14C]oleate beta-oxidation at 10 uM preincubated for 48 hrs followed by [14C]oleate addition during last 2 hrs of incubation period relative to control; type: cell-based; procedure, shortened: as §3
[8] = Tmax in C57Bl6 mouse at 10 mg/kg, po administered as single oral dose; type: ADME, organism-based; conditions: in vivo; procedure, shortened: as §2
Mus musculus [9] = assay: Antidiabetic activity in C57BL/Ks mouse model of diabetic dyslipidemia assessed as decrease in plasma glucose level at 10 mg/kg, po qd administered via gavage for 10 days measured 4 hrs post last dose; type: functional, organism-based
Procedure, shortened: (§4)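 Homozygous male C57BL/Ks-db (db/db) mice were gavaged once daily at 10 or 30 mg/kg, for 5 or 10 days. Retro-orbital blood was drawn before treatment and 4 h after the last gavage. Glucose and triglycerides were measured in serum. Results are expressed as % variation on the final day versus the control group. Analysis was one-way ANOVA with Dunnett's test.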

Mus musculus [10] = assay: Hypolipidemic activity in C57BL/Ks mouse model of diabetic dyslipidemia assessed as decrease in plasma triglyceride level at 30 mg/kg, po qd administered via gavage for 10 days measured 4 hrs post last dose; type: functional, organism-based; procedure, shortened: as §4

Row | pEC50 [1] | Papp ([2]; caco-2, 2 h, 10 µM) [×10⁻⁶ cm/s] | pEC50 [3] | Cmax [4] [ng/mL] | Activity [5] [%] | Emax [6] [%] | Activity [7] [%] | Tmax [8] [h] | Papp B→A at 2 h, 10 µM ([2]; Caco-2) [×10⁻⁶ cm/s] | SMILES | Activity (Mus musculus [9]) | Activity (Mus musculus [10])
1 | 6.69 | 0.2 | 6.06 | 10700 | 120 | 79 | 113 | 1 | – | O=C(O)CCCc1cc2cc(Cl)ccc2n1S(=O)(=O)c1ccc2ncsc2c1 [LANIFIBRANOR] | – | –
2 | 5.81 | – | 5.72 | 14600 | 96 | 43 | 45 | 1 | 14.4 | O=C(O)CCc1cc2cc(Cl)ccc2n1S(=O)(=O)c1ccccc1 | inactive | Active
